# Results of several laboratories.
SMILES,organism,assay,system,setting,quantity,value
COC(=O)c1cc(-c2cccc(NC(=O)Nc3ccc(Cl)c(C(F)(F)F)c3)c2)on1,Mycobacteroides abscessus,"microbial growth, broth dilution",ATCC19977,48 h,MIC,> 64 mg/L
CC[C@H](C)[C@H]1C(=O)N2CCC[C@H]2C(=O)O[C@H](C(C)(C)C)C[C@@H](C)C[C@H](O)[C@H](C)C2=N[C@@H](CCC(=O)N[C@@H](Cc3ccc(OC)cc3)C(=O)N(C)[C@@H](C)C(=O)N1C)CS2,Zika virus,viral replication,Huh7.5,24 h,IC50,0.015 µM
C[n+]1ccc(/C=C2\Sc3ccccc3N2CCCN2CCCCC2)c2ccccc21.[I-],Pseudomonas aeruginosa,"microbial growth, broth dilution",ATCCBAA2108,drug-resistant strain,MIC,64 mg/L
O=C(N[C@H](CO)[C@H](O)c1ccc([N+](=O)[O-])cc1)C(Cl)Cl,Bacillus,"microbial growth, broth dilution",ATCC27859,,MIC,0.98 mg/L
O=C(N[C@H](CO)[C@H](O)c1ccc([N+](=O)[O-])cc1)C(Cl)Cl,Bacillus,"microbial growth, broth dilution",ATCC27859,18 h,MIC,0.98 mg/L
CC1CCN(CCCN2/C(=C/c3cc[n+](C)c4ccccc34)Sc3ccccc32)CC1.[I-],Pseudomonas aeruginosa,"microbial growth, broth dilution",ATCCBAA2108,drug-resistant strain,MIC,16 mg/L
COC(=O)c1cc(-c2cccc(NC(=O)Nc3ccc(F)c(F)c3)c2)on1,Mycobacteroides abscessus,"microbial growth, broth dilution",ATCC19977,48 h,MIC,> 64 mg/L
[2H]C([2H])(c1cc(F)c(F)cc1F)n1c(=O)n(Cc2ncn(C)n2)c(=O)[nH]/c1=N\c1cc2cn(C)nc2cc1Cl,Alphacoronavirus 1,"viral replication, inhibitor, qPCR",CRFK,,EC50,~50 µM
CCCCCOc1ccc(-c2cc(-c3ccc(C(=O)N[C@H]4C[C@@H](O)[C@@H](O)NC(=O)[C@@H]5[C@@H](O)[C@@H](C)CN5C(=O)[C@H]([C@H](O)CC(N)=O)NC(=O)[C@H]([C@H](O)[C@@H](O)c5ccc(O)c(OS(=O)(=O)O)c5)NC(=O)[C@@H]5C[C@@H](O)CN5C(=O)[C@H]([C@@H](C)O)NC4=O)cc3)no2)cc1,Kluyveromyces marxianus,biofilm formation,,1 µg/mL,inhibition,53%
CCOC(=O)c1cc(-c2cccc(NC(=O)Nc3ccc(Cl)c(Cl)c3)c2)on1,Mycobacteroides abscessus,"microbial growth, broth dilution",ATCC19977,48 h,MIC,> 64 mg/L
